Assay results as given in publication PMC3742633 (Molecular cancer therapeutics, 2013).
pIC50: −log10 of the molar value.

Key:
LLC tumors [1] = test: 18F-FDG micro-PET imaging of LLC-bearing mice; assay type: in vivo, C57Bl/6 mice; details: 25 mg/kg i.p. once, 45 minutes, normalized to FDG uptake in the cerebellum
Outline: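 Tumor-bearing mice were anesthetized with isoflurane and given 200 μCi FDG i.v. by tail vein. Baseline 15-min static micro-PET scans were taken 45 min after tracer (OSEM, 6 subsets/4 iterations). Tumor and cerebellum regions of interest were quantified in quadruplicate. 24 h later, test compound 25 mg/kg i.p. once, then re-scan 45 min later.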

[2] = tested on: Jurkat T cell leukemia cells; test: Annexin V / propidium iodide flow cytometry; assay type: cell-based, human; details: five hours
MDA-MB-468 = test: NCI 60 cell line screen, Sulforhodamine B Assay; assay type: cell-based; details: Homo sapiens, MDA-MB-468, 48 h
Outline: (§1)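 Run through the NCI-60 screening service: human cancer cell lines exposed to test compound for 48 h. Growth read as cellular protein content by sulforhodamine B staining, and GI50 derived from this.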

HCC-2998 = test: NCI 60 cell line screen, Sulforhodamine B Assay; assay type: cell-based; details: Homo sapiens, HCC 2998, 48 h
Outline: as §1

SNB-15 = test: NCI 60 cell line screen, Sulforhodamine B Assay; assay type: cell-based; details: Homo sapiens, 48 h
Outline: (§2)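 Run through the National Cancer Institute 60 cell line screening service on its panel of 59 human cancer lines in vitro. Cytostatic/toxic effect was read as cellular protein content (sulforhodamine B) over 48 h.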

MOLT-4 = test: NCI 60 cell line screen, Sulforhodamine B Assay; assay type: cell-based; details: Homo sapiens, MOLT-4, 48 h
Outline: as §1

U251 = test: NCI 60 cell line screen, Sulforhodamine B Assay; assay type: cell-based; details: Homo sapiens, U-251, 48 h
Outline: as §2

[3] = tested on: BxPC-3 pancreatic cancer cells; test: BxPC-3 xenograft tumor growth; assay type: in vivo, Balb/C athymic mice; details: 25 mg/kg i.p. every 3 days × 4; similarly to gemcitabine
[4] = tested on: CT26 colon adenocarcinoma cells; test: CT26 xenograft tumor growth; assay type: in vivo, Balb/C athymic mice; details: 25 mg/kg i.p. every 3 days × 4; similarly to irinotecan
SNB-19 = test: NCI 60 cell line screen, Sulforhodamine B Assay; assay type: cell-based; details: Homo sapiens, SNB-19, 48 h
Outline: as §2

purified PFK-1 = test: Activity of purified PFK-1; assay type: biochemical; details: up to 100 μM; data not shown
A549/ATCC = test: NCI 60 cell line screen, Sulforhodamine B Assay; assay type: cell-based; details: Homo sapiens, A549, 48 h
Outline: as §1

M14 = test: NCI 60 cell line screen, Sulforhodamine B Assay; assay type: cell-based; details: Homo sapiens, M14, 48 h
Outline: as §1

LLC tumors [5] = test: Lewis lung carcinoma; assay type: in vivo, C57Bl/6 mice
Outline: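 C57Bl/6 mice (20 g) given 1×10^6 LLC cells s.c. in PBS. At 150–200 mg tumor mass, groups of 8 randomized to DMSO or test compound 25 mg/kg i.p. (methods: every 3 days ×4). Blinded caliper tumor mass and body mass recorded daily; lungs examined for metastases after 14 days. Separate subgroup at day 4: tumors assayed for F26BP, plus H&E and anti-cleaved caspase 3 immunohistochemistry on formalin-fixed paraffin sections.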

UO-31 = test: NCI 60 cell line screen, Sulforhodamine B Assay; assay type: cell-based; details: Homo sapiens, UO-31, 48 h
Outline: as §2

NCI-H522 = test: NCI 60 cell line screen, Sulforhodamine B Assay; assay type: cell-based; details: Homo sapiens, NCI-H522, 48 h
Outline: as §1

SN12C = test: NCI 60 cell line screen, Sulforhodamine B Assay; assay type: cell-based; details: Homo sapiens, 48 h
Outline: as §2

PFKFB4 = PFKFB4 (Homo sapiens, UniProt Q16877); test: Activity of purified PFKFB4; assay type: biochemical; details: up to 100 μM; data not shown
Chain of PFKFB4 (Q16877 whole entry, species assumed): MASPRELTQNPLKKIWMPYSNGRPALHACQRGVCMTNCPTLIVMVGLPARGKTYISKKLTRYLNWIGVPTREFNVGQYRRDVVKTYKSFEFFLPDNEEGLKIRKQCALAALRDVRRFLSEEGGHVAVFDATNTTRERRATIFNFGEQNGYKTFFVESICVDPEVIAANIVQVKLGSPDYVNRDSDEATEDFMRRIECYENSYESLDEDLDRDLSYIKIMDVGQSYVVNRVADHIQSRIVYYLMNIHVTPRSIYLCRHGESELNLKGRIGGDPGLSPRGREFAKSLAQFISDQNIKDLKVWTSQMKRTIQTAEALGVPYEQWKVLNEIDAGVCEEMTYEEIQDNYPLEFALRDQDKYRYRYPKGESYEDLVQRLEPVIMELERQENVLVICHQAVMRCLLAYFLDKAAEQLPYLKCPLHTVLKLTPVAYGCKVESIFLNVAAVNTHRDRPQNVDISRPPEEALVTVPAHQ

Jurkat or H522 cells = test: 2-[1-14C]-deoxy-D-glucose uptake; assay type: cell-based, human; details: three hours exposure, Jurkat and H522
Outline: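 Jurkat or H522 cells in RPMI 1640 + 10% FCS + 50 μg/ml gentamycin at 100,000/ml, treated immediately with DMSO vehicle or test compound for 3 h. Washed in glucose-free RPMI, 30 min with inhibitor, then 1 h with 14C-2-deoxyglucose (0.1 μCi/μl stock). Ice-cold washes, 0.5% SDS lysis, scintillation counting; counts normalized to BCA protein.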

LOX IMVI = test: NCI 60 cell line screen, Sulforhodamine B Assay; assay type: cell-based; details: Homo sapiens, 48 h
Outline: as §1

BT-549 = test: NCI 60 cell line screen, Sulforhodamine B Assay; assay type: cell-based; details: Homo sapiens, BT-549, 48 h
Outline: as §1

OVCAR-4 = test: NCI 60 cell line screen, Sulforhodamine B Assay; assay type: cell-based; details: Homo sapiens, OVCAR-4, 48 h
Outline: as §1

[6] = tested on: H522 human lung adenocarcinoma cells; test: Cell viability, trypan blue exclusion; assay type: cell-based; details: NCI-H522, 48 h, read-out: IC50 cytotoxic effects (viability)
Jurkat and H522 cells = test: Intracellular ATP bioluminescence assay; assay type: cell-based, human
Outline: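 After plating at 1×10^5 cells/well (24 h, 37°C, 5% CO2) and 3 h test compound exposure, adherent cells were washed with cold PBS, lysed in passive lysis buffer and scraped. One freeze (−80°C)/thaw (37°C) cycle, cleared at 4°C. ATP read by firefly luciferase/D-luciferin luminescence at 560 nm against an ATP standard curve, as nmol/mg BCA protein.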

A498 = test: NCI 60 cell line screen, Sulforhodamine B Assay; assay type: cell-based; details: Homo sapiens, A498, 48 h
Outline: as §1

HT29 = test: NCI 60 cell line screen, Sulforhodamine B Assay; assay type: cell-based; details: Homo sapiens, HT-29, 48 h
Outline: as §1

MDA-MB-231/ATCC = test: NCI 60 cell line screen, Sulforhodamine B Assay; assay type: cell-based; details: Homo sapiens, MDA-MB-231, 48 h
Outline: as §1

SF-268 = test: NCI 60 cell line screen, Sulforhodamine B Assay; assay type: cell-based; details: Homo sapiens, SF-268, 48 h
Outline: as §1

[7] = four days after initiation, n=4

O=C(C=Cc1ccc2ccccc2n1)c1ccncc1 [PFK15, 1-(4-pyridinyl)-3-(2-quinolinyl)-2-propen-1-one] was tested, and the “reduction in 18F-FDG uptake” value (LLC tumors [1]) was ~ 50%, the “cells undergoing early apoptosis (Annexin V+/PI−)” value ([2]; 3 μM) was “increased” and the “cells undergoing late apoptosis (Annexin V+/PI+)” value ([2]; 3 and 20 μM) was “dose-dependent increase”. For the same compound, the GI50 (MDA-MB-468) was 1.66 µM, the GI50 (HCC-2998) was 1.91 µM and the GI50 (SNB-15) was 11.2 µM. The GI50 (MOLT-4) was 2.24 µM, the GI50 (U251) was 2.04 µM and the “growth of pancreatic adenocarcinomas (BxPC-3)” value [3] was “suppressed the growth”. For the same compound, the “growth of colon adenocarcinomas (CT26)” value [4] was “suppressed the growth”, the GI50 (SNB-19) was 4.57 µM and the “inhibition of activity of purified PFK-1” value (purified PFK-1) was “not inhibit”. The GI50 (A549/ATCC) was 5.37 µM, the GI50 (M14) was 3.72 µM and the “effect on body mass of LLC-bearing mice” value (LLC tumors [5]; PFK15 i.p., C57Bl/6 mice) was “without a major effect”. For the same compound, the “growth of established LLC tumors” value (LLC tumors [5]; PFK15 i.p., C57Bl/6 mice, 14 days) was “statistically significant reduction”, the “lung metastases in LLC-bearing mice” value (LLC tumors [5]; after 14 days) was “no lung metastases” and the “cells positive for cleaved caspase 3 by immunohistochemistry” value (LLC tumors [5]; [7]) was “marked increase”. The “tumor-associated F26BP” value (LLC tumors [5]; [7]) was “reduced”, the GI50 (UO-31) was 1.62 µM and the GI50 (NCI-H522) was 1.74 µM. For the same compound, the GI50 (SN12C) was 1.86 µM, the “inhibition of activity of purified PFKFB4” value (PFKFB4) was “not inhibit” and the “effect on glucose uptake (14C-2DG)” value (Jurkat or H522 cells) was “reduced”. The GI50 (LOX IMVI) was 1.66 µM, the GI50 (BT-549) was 2.75 µM and the GI50 (OVCAR-4) was 2.34 µM. For the same compound, the pIC50 [6] was 6.14, the “PFK15-mediated ATP depletion [% control]” value (Jurkat and H522 cells; 5 mM glucose + 1 mM pyruvate, p value = 0.0017) was 45.62 ± 1.72% and the “PFK15-mediated ATP depletion [% control]” value (Jurkat and H522 cells; 5 mM glucose alone) was 5.29 ± 0.85%. The “reversal of ATP depletion by glutamine” value (Jurkat and H522 cells; addition of 4 mM glutamine, data not shown) was “could not be significantly reversed”, the “reversal of ATP depletion by lactate” value (Jurkat and H522 cells; addition of 10 mM lactate, data not shown) was “could not be significantly reversed” and the “effect on intracellular ATP” value (Jurkat and H522 cells; three hours exposure, Jurkat and H522) was “reduced”. It also gave a GI50 (A498) of 11.8 µM, a GI50 (HT29) of 2.51 µM and a GI50 (MDA-MB-231/ATCC) of 2.04 µM. It also gave a GI50 (SF-268) of 5.25 µM.
